pIC50: −log10 of the molar value. Active and inactive are the calls of the source. No cut-off for these calls is given here.
What was measured:
[1] = Cytotoxicity against human PC3 cells assessed as growth inhibition after 72 hrs by Alamar blue assay; type: functional, cell-based; conditions: PC-3, 72 h
[2] = Cell cycle arrest in human PC3 cells assessed as accumulation at G0/G1 phase at 0.04 uM after 24 hrs by propidium iodide staining based flow cytometry (reference value: 55.6 +/- 1.4%); type: functional; conditions: PC-3
Method in brief: (§1)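 PC3 cells exposed to compound at various concentrations for 24 h, then harvested, rinsed in ice-cold PBS and fixed in 70% alcohol at −20 °C for 16 h. After a second cold PBS wash, cells were held 20 min at room temperature in 1 mL containing 0.1% Triton X-100, 0.2 mg RNase A and 2 μL PI (1 mg/mL). DNA content was read by flow cytometry.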

[3] = Cell cycle arrest in human PC3 cells assessed as accumulation at S phase at 0.04 uM after 24 hrs by propidium iodide staining based flow cytometry (reference value: 25.8 +/- 0.7%); type: functional; conditions: PC-3; method in brief: as §1
[4] = Cell cycle arrest in human PC3 cells assessed as accumulation at G2/M phase at 0.04 uM after 24 hrs by propidium iodide staining based flow cytometry (reference value: 18.7 +/- 0.7%); type: functional; conditions: PC-3; method in brief: as §1
[5] = Cell cycle arrest in human PC3 cells assessed as accumulation at G0/G1 phase at 0.13 uM after 24 hrs by propidium iodide staining based flow cytometry (reference value: 55.6 +/- 1.4%); type: functional; conditions: PC-3; method in brief: as §1
[6] = Cell cycle arrest in human PC3 cells assessed as accumulation at S phase at 0.13 uM after 24 hrs by propidium iodide staining based flow cytometry (reference value: 25.8 +/- 0.7%); type: functional; conditions: PC-3; method in brief: as §1
[7] = Cell cycle arrest in human PC3 cells assessed as accumulation at G2/M phase at 0.13 uM after 24 hrs by propidium iodide staining based flow cytometry (reference value: 18.7 +/- 0.7%); type: functional; conditions: PC-3; method in brief: as §1
[8] = Cell cycle arrest in human PC3 cells assessed as accumulation at G0/G1 phase at 0.4 uM after 24 hrs by propidium iodide staining based flow cytometry (reference value: 55.6 to 62.5%); type: functional; conditions: PC-3; method in brief: as §1
[9] = Cell cycle arrest in human PC3 cells assessed as accumulation at S phase at 0.4 uM after 24 hrs by propidium iodide staining based flow cytometry (reference value: 15.3 to 25.8%); type: functional; conditions: PC-3; method in brief: as §1
[10] = Cell cycle arrest in human PC3 cells assessed as accumulation at G2/M phase at 0.4 uM after 24 hrs by propidium iodide staining based flow cytometry (reference value: 18.7 to 22.2%); type: functional; conditions: PC-3; method in brief: as §1
PC-3 = assay: Cytotoxicity against human PC3 cells assessed as growth inhibition at 80 uM after 72 hrs by Alamar blue assay; type: functional, cell-based
[11] = Cell cycle arrest in human PC3 cells assessed as accumulation at G2/M phase at 1.3 uM after 24 hrs by propidium iodide staining based flow cytometry (reference value: 22.2 +/- 0.4%); type: functional; conditions: PC-3; method in brief: as §1
[12] = Cell cycle arrest in human PC3 cells assessed as accumulation at G0/G1 phase at 4 uM after 24 hrs by propidium iodide staining based flow cytometry (reference value: 62.5 +/- […]%); type: functional; conditions: PC-3
[13] = Cell cycle arrest in human PC3 cells assessed as accumulation at S phase at 4 uM after 24 hrs by propidium iodide staining based flow cytometry (reference value: 15.3 +/- 3.1%); type: functional; conditions: PC-3; method in brief: as §1
[14] = Cell cycle arrest in human PC3 cells assessed as accumulation at G2/M phase at 4 uM after 24 hrs by propidium iodide staining based flow cytometry (reference value: 22.2 +/- 0.4%); type: functional; conditions: PC-3; method in brief: as §1
[15] = Cell cycle arrest in human PC3 cells assessed as accumulation at G0/G1 phase at 1.3 uM after 24 hrs by propidium iodide staining based flow cytometry (reference value: 62.5 +/- […]%); type: functional; conditions: PC-3
[16] = Cell cycle arrest in human PC3 cells assessed as accumulation at S phase at 1.3 uM after 24 hrs by propidium iodide staining based flow cytometry (reference value: 15.3 +/- 3.1%); type: functional; conditions: PC-3; method in brief: as §1

Molecule `CC[C@@]1(O)C(Br)=C(Br)C(=O)C1=C(Br)Br` has a pIC50 [1] of 6.36, an Activity [2] of 63.3% and an Activity [3] of 18.1%. For the same molecule, the Activity [4] was 13.6%, the Activity [5] was 75% and the Activity [6] was 13.8%. It also gave an Activity [7] of 11.2%, an Activity [8] of 88.4% and an Activity [9] of 11.5%. It also gave an Activity [10] of 0.1%.
For `CC(=O)O[C@@H](C(Br)=C(Br)Br)C(Br)Br`, the inhibition (PC-3) was “inactive”.
With `CC(=O)O[C@H]1C(=O)[C@@]2(C)[C@H]([C@H](OC(=O)c3ccccc3)[C@]3(O)C[C@H](OC(=O)[C@H](O)[C@@H](NC(=O)c4ccccc4)c4ccccc4)C(C)=C1C3(C)C)[C@]1(OC(C)=O)CO[C@@H]1C[C@@H]2O` [PACLITAXEL] the pIC50 [1] was 8.70.
`Cc1oc(C(Br)=C(Br)Br)cc(=O)c1O` gave an Activity [11] of 5.8%, an Activity [12] of 73.3% and an Activity [13] of 23.8%. It also gave an Activity [14] of 2.9%, a pIC50 [1] of 5.00 and an Activity [8] of 63.7%. For the same molecule, the Activity [9] was 18.2%, the Activity [10] was 18.1% and the Activity [15] was 72.7%. For the same molecule, the Activity [16] was 21.5%.
